Source: ChEMBL document CHEMBL1811767, “Quinoxalin-2(1H)-one derivatives as inhibitors against hepatitis C virus” (J Med Chem, 2011)
pEC50, pIC50: −log10 of the molar value. Activity calls are given as the source filed them. No cut-off for these calls is given here.

Key:
[1] = Selectivity index, ratio of IC50 for human Huh7ET cells to EC50 for Hepatitis C virus; assay type: toxicity, cell-based, Huh-7; conditions: read-out: Ratio IC50/EC50
Summary of the method: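 SI taken as IC50 (CytoTox-1 viability, Huh 7 ET replicon cells, 72 h) divided by EC50 (replicon luciferase, same cells and exposure); each from four-replicate averages.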

[2] = Cytotoxicity against human Huh7ET cells by CytoTox-one cell proliferation assay; assay type: cell-based; conditions: Huh-7
Summary of the method: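 Parallel plate of replicon Huh 7 ET cells (5000/well, DMEM without G418), compounds from DMSO stocks diluted in DMEM, 72 h. Viability by tetrazolium-based CytoTox-1 proliferation assay. Mean of four replicates; IC50 = concentration decreasing cell viability by 50%.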

Hepacivirus hominis [3] = experiment: Inhibition of Hepatitis C virus NS5B polymerase
Hepacivirus hominis [4] = experiment: Inhibition of Hepatitis C virus protease
Hepatitis C virus [5] = experiment: Antiviral activity against Hepatitis C virus infected in human Huh7ET cells assessed as inhibition of dicistronic viral RNA replication after 72 hrs by luciferase reporter gene assay; assay type: functional, organism-based, Hepacivirus hominis; conditions: Huh-7, 72 h
Summary of the method: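 HCV replicon Huh 7 ET cells seeded 5000/well in DMEM without G418 overnight; compounds dissolved in DMSO, diluted in DMEM, dose-response. After 72 h, replicon-derived luciferase read by Steady-Glo. Mean of four replicates; EC50 = concentration inhibiting HCV RNA replication by 50%.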

Hepatitis C virus [6] = experiment: Antiviral activity against Hepatitis C virus infected in human Huh7ET cells assessed as inhibition of dicistronic viral RNA replication at 20 uM after 72 hrs by luciferase reporter gene assay; assay type: functional, Hepacivirus hominis, Huh-7; parameters: scale not given: the % may be the effect or the level left
Summary of the method: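 Primary screen at single 20 μM in replicon Huh 7 ET cells (5000/well, DMEM without G418, overnight seeding). After 72 h exposure, replicon luciferase measured with Steady-Glo. Value expressed as percent inhibition relative to control cells.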

[7] = Cytotoxicity against human Huh7ET cells at 20 uM by CytoTox-one cell proliferation assay; assay type: cell-based; conditions: huh-7, 20 µM
Summary of the method: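 Huh 7 ET replicon cells exposed to single 20 μM for 72 h in primary screen; viability by tetrazolium-based CytoTox-1 assay, reported as percent relative to control cells.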

Row | SMILES | inhibition (Hepacivirus hominis [3]) | inhibition (Hepacivirus hominis [4]) | pEC50 (Hepatitis C virus [5]) | selectivity ratio [1] | pIC50 [2] | Activity (Hepatitis C virus [6]) [%] | Cell viability relative to control [7] [%]
1 | O=c1cnc2cc(N3CCCCC3)c(Nc3nc(-c4ccccc4)cs3)cc2[nH]1 | – | – | – | – | – | 9 | 35.1
2 | O=c1cnc2cc(N3CCN(c4ccc(F)cc4)CC3)c(Nc3nc(-c4ccccc4)cs3)cc2[nH]1 | – | – | – | – | – | 35 | 84.3
3 | CN(c1cc2ncc(=O)[nH]c2cc1NC(=S)NC(=O)c1ccc(Cl)nc1)C1CCCCC1 | – | – | 4.79 | 2.1 | 4.46 | – | –
4 | CN(c1cc2ncc(=O)[nH]c2cc1NC(=N)NCc1cccc(C(F)(F)F)c1)C1CCCCC1 | – | – | < 4.70 | < 2.7 | 4.27 | – | –
5 | CN(c1cc2ncc(=O)[nH]c2cc1N1C(=O)CN(c2cccc3ccccc23)C1=S)C1CCCCC1 | – | – | 4.88 | 0.85 | 4.95 | – | –
6 | O=c1cnc2cc(OC3CCCCC3)c(Nc3nc(-c4ccccc4)cs3)cc2[nH]1 | – | – | – | – | – | 4.9 | 74.4
7 | COc1ccc(CNC(=N)Nc2cc3[nH]c(=O)cnc3cc2N(C)C2CCCCC2)cc1 | – | – | < 4.70 | < 0.98 | 4.71 | – | –
8 | CN(c1cc2ncc(=O)[nH]c2cc1Nc1nc(-c2cccs2)cs1)C1CCCCC1 | – | – | < 4.70 | < 3.6 | 4.15 | – | –
9 | CCN(c1cc2ncc(=O)[nH]c2cc1Nc1nc(-c2ccccc2)cs1)C1CCCCC1 | – | – | – | – | – | 35 | 58
10 | CN(c1cc2ncc(=O)[nH]c2cc1NC(=S)Nc1ccc(F)cc1)C1CCCCC1 | – | – | < 4.70 | < 3.2 | 4.19 | – | –
11 | CN(c1cc2ncc(=O)[nH]c2cc1Nc1nc(-c2ccc3c(c2)OCO3)cs1)C1CCCCC1 | – | – | < 4.70 | < 3.1 | 4.21 | – | –
12 | CSCCc1nc2cc(N(C)C3CCCCC3)c(Nc3nc(-c4ccccc4)cs3)cc2[nH]c1=O | – | – | < 4.70 | < 4.3 | 4.07 | – | –
13 | CCOC(=O)C1CCN(c2cc3ncc(=O)[nH]c3cc2Nc2nc(-c3ccccc3)cs2)CC1 | – | – | – | – | – | 37.6 | 59.6
14 | CN(c1cc2c(cc1Nc1nc(-c3ccccc3)cs1)NC(=O)CO2)C1CCCCC1 | – | – | 4.81 | 1.1 | 4.76 | – | –
15 | CN(c1cc2nc(Cc3ccccc3)c(=O)[nH]c2cc1Nc1nc(-c2ccccc2)cs1)C1CCCCC1 | – | – | < 4.70 | < 2.1 | 4.38 | – | –

Second part, led by results:

Row | inhibition (Hepacivirus hominis [3]) | inhibition (Hepacivirus hominis [4]) | pEC50 (Hepatitis C virus [5]) | SMILES | selectivity ratio [1] | pIC50 [2] | Activity (Hepatitis C virus [6]) [%] | Cell viability relative to control [7] [%]
16 | inactive | inactive | 5.78 | CN(c1cc2ncc(=O)[nH]c2cc1Nc1nc(-c2ccccc2)cs1)C1CCCCC1 | 37.4 | 4.20 | – | –
17 | – | – | 5.53 | CN(c1cc2ncc(=O)[nH]c2cc1NC(=S)NC(=O)c1ccc(F)cc1)C1CCCCC1 | 3.8 | 4.94 | – | –
18 | – | – | 5.01 | CN(c1cc2ncc(=O)[nH]c2cc1NC(=O)Nc1cccc2ccccc12)C1CCCCC1 | 0.5 | 5.27 | – | –
19 | – | – | 5.09 | CN(c1cc2ncc(=O)[nH]c2cc1Nc1nc(C(F)(F)F)cs1)C1CCCCC1 | 4.6 | 4.43 | – | –
20 | – | – | 5.41 | Cc1nc2cc(N(C)C3CCCCC3)c(Nc3nc(-c4ccccc4)cs3)cc2[nH]c1=O | 3.15 | 4.91 | – | –
21 | – | – | 5.34 | CN1CCN(c2cc3ncc(=O)[nH]c3cc2Nc2nc(-c3ccccc3)cs2)CC1 | 2.2 | 4.99 | – | –
22 | – | – | 4.94 | CN(c1cc2ncc(=O)[nH]c2cc1NC(=O)Nc1ccccc1)C1CCCCC1 | 0.5 | 5.26 | – | –
23 | – | – | 5.17 | CN(c1cc2ncc(=O)[nH]c2cc1NC(=S)NC(=O)/C=C/c1ccccc1)C1CCCCC1 | 1.6 | 4.96 | – | –
24 | – | – | 4.94 | CN(c1cc2ncc(=O)[nH]c2cc1NC(=N)NCc1ccccc1)C1CCCCC1 | 0.87 | 5.00 | – | –
25 | – | – | 5.26 | CN(c1cc2ncc(=O)[nH]c2cc1Nc1nc(-c2cccnc2)cs1)C1CCCCC1 | 2.09 | 4.94 | – | –
26 | – | – | 5.66 | CN(c1cc2ncc(=O)[nH]c2cc1N1CC(=O)N(c2ccccc2)C1=S)C1CCCCC1 | 1.4 | 5.52 | – | –
27 | – | – | 5.39 | CN(c1cc2ncc(=O)[nH]c2cc1NC(=S)NC(=O)c1cccc(C(F)(F)F)c1)C1CCCCC1 | 7.5 | 4.50 | – | –
28 | – | – | 5.17 | CN(c1cc2ncc(=O)[nH]c2cc1Nc1nc(-c2cccc3ccccc23)cs1)C1CCCCC1 | 8.4 | 4.24 | – | –
29 | – | – | 5.90 | CCN(CC)c1cc2ncc(=O)[nH]c2cc1Nc1nc(-c2ccccc2)cs1 | 17.9 | 4.64 | – | –
30 | – | – | 5.63 | CN(c1cc2ncc(=O)[nH]c2cc1NC(=S)NC(=O)c1ccc(OC(F)(F)F)cc1)C1CCCCC1 | 2.78 | 5.19 | – | –
31 | – | – | 5.22 | CN(c1cc2ncc(=O)[nH]c2cc1Nc1nc(-c2ccc(C#N)cc2)cs1)C1CCCCC1 | 2.98 | 4.74 | – | –
32 | – | – | 5.06 | CC(C)c1nc2cc(N(C)C3CCCCC3)c(Nc3nc(-c4ccccc4)cs3)cc2[nH]c1=O | 7.8 | 4.17 | – | –
33 | – | – | 5.74 | CN(c1cc2c(cc1Nc1nc(-c3ccccc3)cs1)[nH]c(=O)c1cccn12)C1CCCCC1 | 9.9 | 4.74 | – | –
